Where “and” joins values, the source holds several entries; their conditions need not be identical. Equal values may be shown once.
What was measured:
[1] = tested on: U2OS; experiment: Multiplex assay against U2OS; assay type: toxicity, cell-based; conditions: human
Outline: (§1)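 Tubulin, mitochondrial-mass and membrane-permeability phenotypes are per cents of healthy-nucleus cells. Cells were gated by CellPathfinder machine learning into Hoechst high-intensity objects or normal cells, normal cells into healthy, pyknosed or fragmented nuclei, and pyknosed cells into mitotic or apoptotic. Before that, live cells stained at seeding with Hoechst33342, BioTracker Green Microtubule Cytoskeleton Dye, MitoTracker Red and Annexin V Alexa Fluor 680 were imaged on a CQ1 microscope at 37°C and 5% CO2 after compound addition.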

[2] = tested on: Fibroblast; experiment: Multiplex assay against human fibroblast; assay type: toxicity, cell-based; outline: as §1
[3] = 24 h, 1 µM, compound concentration 1 uM
[4] = 24 h, 10 µM, compound concentration 10 uM
[5] = 48 h, 1 µM, compound concentration 1 uM
[6] = 48 h, 10 µM, compound concentration 10 uM
[7] = 12 h, 1 µM, compound concentration 1 uM
[8] = 12 h, 10 µM, compound concentration 10 uM

SMILES: O=C(O)Cc1ccccc1Nc1c(Cl)cccc1Cl [DICLOFENAC]
- Population Pyknosed Nuclei (%) [1, 3]: 7% and 10%
- Population Tubulin-Different-Phenotype (%) [1, 3]: 2%
- Total Cell Count [1, 3]: 191 and 165
- Population Apoptotic (%) [1, 4]: 72% and 81%
- Population Fragmented Nuclei (%) [1, 4]: 17% and 15%
- Population Healthy Nuclei (%) [1, 4]: 72% and 77%
- Population Hoechst High Intensity Objects (%) [1, 4]: 0% and 1%
- Population Membrane Permeable-Phenotype (%) [1, 4]: 3% and 5%
- Population Mitochondria Different-Phenotype (%) [1, 4]: 1% and 2%
- Population Mitotic Cells (%) [1, 4]: 27% and 18%
- Population Normal (%) [1, 4]: 99% and 98%
- Population Pyknosed Nuclei (%) [1, 4]: 10% and 7%
- Population Tubulin-Different-Phenotype (%) [1, 4]: 2% and 4%
- Total Cell Count [1, 4]: 311 and 153
- Population Apoptotic (%) [1, 5]: 100% and 83%
- Population Fragmented Nuclei (%) [1, 5]: 17% and 15%
- Population Healthy Nuclei (%) [1, 5]: 71% and 70%
- Population Hoechst High Intensity Objects (%) [1, 5]: 4% and 3%
- Population Membrane Permeable-Phenotype (%) [1, 5]: 4%
- Population Mitochondria Different-Phenotype (%) [1, 5]: 2% and 4%
- Population Mitotic Cells (%) [1, 5]: 0% and 16%
- Population Normal (%) [1, 5]: 95% and 96%
- Population Pyknosed Nuclei (%) [1, 5]: 10% and 14%
- Population Tubulin-Different-Phenotype (%) [1, 5]: 2% and 4%
- Total Cell Count [1, 5]: 271 and 216
- Population Apoptotic (%) [1, 6]: 86% and 100%
- Population Fragmented Nuclei (%) [1, 6]: 16% and 12%
- Population Healthy Nuclei (%) [1, 6]: 73% and 75%
- Population Hoechst High Intensity Objects (%) [1, 6]: 2% and 1%
- Population Membrane Permeable-Phenotype (%) [1, 6]: 6%
- Population Mitochondria Different-Phenotype (%) [1, 6]: 1%
- Population Mitotic Cells (%) [1, 6]: 13% and 0%
- Population Normal (%) [1, 6]: 97% and 98%
- Population Pyknosed Nuclei (%) [1, 6]: 10% and 11%
- Population Tubulin-Different-Phenotype (%) [1, 6]: 2% and 6%
- Total Cell Count [1, 6]: 436 and 220
- Population Apoptotic (%) [2, 7]: 43% and 33%
- Population Fragmented Nuclei (%) [2, 7]: 14% and 25%
- Population Healthy Nuclei (%) [2, 7]: 67% and 49%
- Population Hoechst High Intensity Objects (%) [2, 7]: 0% and 2%
- Population Membrane Permeable-Phenotype (%) [2, 7]: 1% and 7%
- Population Mitochondria Different-Phenotype (%) [2, 7]: 6%
- Population Mitotic Cells (%) [2, 7]: 56% and 66%
- Population Normal (%) [2, 7]: 99% and 97%
- Population Pyknosed Nuclei (%) [2, 7]: 17% and 25%
- Population Tubulin-Different-Phenotype (%) [2, 7]: 25% and 49%
- Population Apoptotic (%) [2, 8]: 32% and 38%
- Population Fragmented Nuclei (%) [2, 8]: 14% and 36%
- Population Healthy Nuclei (%) [2, 8]: 68% and 46%
- Population Hoechst High Intensity Objects (%) [2, 8]: 0% and 6%
- Population Membrane Permeable-Phenotype (%) [2, 8]: 0% and 16%
- Population Mitochondria Different-Phenotype (%) [2, 8]: 5% and 8%
- Population Mitotic Cells (%) [2, 8]: 68% and 61%
- Population Normal (%) [2, 8]: 99% and 93%
- Population Pyknosed Nuclei (%) [2, 8]: 17%
- Population Tubulin-Different-Phenotype (%) [2, 8]: 24% and 54%
- Population Apoptotic (%) [2, 3]: 52% and 35%
- Population Fragmented Nuclei (%) [2, 3]: 15% and 28%
- Population Healthy Nuclei (%) [2, 3]: 66% and 49%
- Population Hoechst High Intensity Objects (%) [2, 3]: 2% and 3%
- Population Membrane Permeable-Phenotype (%) [2, 3]: 0% and 12%
- Population Mitochondria Different-Phenotype (%) [2, 3]: 4% and 6%
- Population Mitotic Cells (%) [2, 3]: 47% and 64%
- Population Normal (%) [2, 3]: 97% and 96%
- Population Pyknosed Nuclei (%) [2, 3]: 17% and 21%
- Population Tubulin-Different-Phenotype (%) [2, 3]: 29% and 50%
- Population Apoptotic (%) [2, 4]: 30% and 50%
- Population Fragmented Nuclei (%) [2, 4]: 16% and 31%
- Population Healthy Nuclei (%) [2, 4]: 68% and 50%
- Population Hoechst High Intensity Objects (%) [2, 4]: 5% and 2%
- Population Membrane Permeable-Phenotype (%) [2, 4]: 0% and 8%
- Population Mitochondria Different-Phenotype (%) [2, 4]: 5% and 10%
- Population Mitotic Cells (%) [2, 4]: 69% and 50%
- Population Normal (%) [2, 4]: 94% and 97%
- Population Pyknosed Nuclei (%) [2, 4]: 15% and 18%
- Population Tubulin-Different-Phenotype (%) [2, 4]: 19% and 55%
- Population Apoptotic (%) [2, 5]: 85% and 57%
- Population Fragmented Nuclei (%) [2, 5]: 21% and 36%
- Population Healthy Nuclei (%) [2, 5]: 61% and 53%
- Population Hoechst High Intensity Objects (%) [2, 5]: 3% and 5%
- Population Membrane Permeable-Phenotype (%) [2, 5]: 4%
- Population Mitochondria Different-Phenotype (%) [2, 5]: 4%
- Population Mitotic Cells (%) [2, 5]: 15% and 42%
- Population Normal (%) [2, 5]: 96% and 94%
- Population Pyknosed Nuclei (%) [2, 5]: 16% and 10%
- Population Tubulin-Different-Phenotype (%) [2, 5]: 24% and 44%
- Population Apoptotic (%) [2, 6]: 73% and 30%
- Population Fragmented Nuclei (%) [2, 6]: 22% and 35%
- Population Healthy Nuclei (%) [2, 6]: 65% and 50%
- Population Hoechst High Intensity Objects (%) [2, 6]: 3%
- Population Membrane Permeable-Phenotype (%) [2, 6]: 0% and 4%
- Population Mitochondria Different-Phenotype (%) [2, 6]: 3% and 6%
- Population Mitotic Cells (%) [2, 6]: 26% and 69%
- Population Normal (%) [2, 6]: 96%
- Population Pyknosed Nuclei (%) [2, 6]: 12% and 14%
- Population Tubulin-Different-Phenotype (%) [2, 6]: 28% and 53%
